Active and inactive are the calls of the source. No cut-off for these calls is given here.
How the values were obtained:
[1] = tested on: SW480; test: Growth inhibition of human SW480 cells at 50 uM by Cell-titer-fluor reagent based assay relative to control; assay type: functional; details: read-out: GI
[2] = organism: Homo sapiens; test: Inhibition of Wnt/beta-Catenin signaling (unknown origin) expressed in recombinant human Wnt-3a-induced Wnt-HEK293 cells assessed as increase in beta-catenin degradation at 1 uM by Western blot analysis; assay type: cell-based
[3] = tested on: HEK293; test: Induction of Axin-1 protein expression in recombinant human Wnt-3a-induced Wnt-HEK293 cells at 1 uM by fluorescence microscopy; assay type: functional, cell-based
Procedure, shortened: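 HEK293 cells treated at 1 µM, stained with anti-Axin-1 antibody and DAPI, imaged by fluorescence microscopy.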

[4] = organism: Homo sapiens; test: Inhibition of Wnt/beta-Catenin signaling in human SW620 cells assessed as reduction in beta-catenin protein level at 1 to 30 uM by Western blot analysis; assay type: cell-based
Procedure, shortened: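 SW620 cells treated with a dose range of compound and lysed in RIPA buffer with protease inhibitor. Protein at 2 mg/mL, denatured at 98 °C for 5 min, run on 7.5% SDS-PAGE and transferred to nitrocellulose. Blocked in 5% BSA; rabbit anti-β-catenin (1:2,000) overnight at 4 °C with β-actin as loading control. HRP secondary (1:8000), 2 h; ECL detection.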

[5] = biological target: AMP-activated protein kinase, AMPK (Homo sapiens) (UniProt P54646+O43741+P54619+Q9UGJ0+Q9Y478+Q13131+Q9UGI9); test: Activation of AMPK in human SW620 cells assessed as increase in AMPK phosphorylation incubated for 24 hrs by Western blot analysis; assay type: cell-based
Procedure, shortened: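 SW620 cells in RPMI 1640 with 10% FBS, treated over a concentration range. Lysed in RIPA with protease inhibitors, 20 µL of 2 mg/mL protein run on 7.5% SDS-PAGE, transferred to nitrocellulose, blocked in 5% BSA. Rabbit primaries (Axin-1, ACC, pACC, AMPK, pAMPK at 1:1,000; β-actin 1:2,000) overnight at 4 °C, HRP secondary 1:8000 for 2 h, ECL.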

[6] = tested on: SW-620; test: Inhibition of colony formation in human SW620 cells incubated for 14 days by crystal violet staining based assay; assay type: functional, cell-based
Procedure, shortened: (§1)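 SW480, SW620 or HT29 cells seeded at 300/well in 3 mL medium in 6-well plates with a concentration series of compound. After 14 days, fixed in 4% formaldehyde and stained with 0.5% crystal violet in 25% aqueous MeOH; colonies photographed.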

[7] = tested on: SW480; test: Inhibition of colony formation in human SW480 cells incubated for 14 days by crystal violet staining based assay; assay type: functional, cell-based; procedure, shortened: as §1
[8] = tested on: SW480; test: Induction of apoptosis in human SW480 cells incubated for 48 hrs by AAD-7 and FITC-annexin-V staining based flow cytometry; assay type: functional, cell-based
[9] = tested on: SW-620; test: Induction of apoptosis in human SW620 cells assessed as viable cells level at 1 uM incubated for 48 hrs by AAD-7 and FITC-annexin-V staining based flow cytometry (reference value: 73.8%); assay type: functional
[10] = tested on: SW-620; test: Induction of apoptosis in human SW620 cells assessed as early apoptotic cells level at 1 uM incubated for 48 hrs by AAD-7 and FITC-annexin-V staining based flow cytometry (reference value: 18.6%); assay type: functional
[11] = tested on: SW-620; test: Induction of apoptosis in human SW620 cells assessed as late apoptotic cells level at 1 uM incubated for 48 hrs by AAD-7 and FITC-annexin-V staining based flow cytometry (reference value: 7.6%); assay type: functional
[12] = tested on: SW-620; test: Induction of apoptosis in human SW620 cells assessed as early apoptotic cells level at 3 uM incubated for 48 hrs by AAD-7 and FITC-annexin-V staining based flow cytometry (reference value: 18.6%); assay type: functional
[13] = tested on: SW-620; test: Induction of apoptosis in human SW620 cells assessed as late apoptotic cells level at 3 uM incubated for 48 hrs by AAD-7 and FITC-annexin-V staining based flow cytometry (reference value: 7.6%); assay type: functional
[14] = tested on: SW-620; test: Induction of apoptosis in human SW620 cells assessed as viable cells level at 10 uM incubated for 48 hrs by AAD-7 and FITC-annexin-V staining based flow cytometry (reference value: 73.8%); assay type: functional
[15] = tested on: SW-620; test: Induction of apoptosis in human SW620 cells assessed as late apoptotic cells level at 10 uM incubated for 48 hrs by AAD-7 and FITC-annexin-V staining based flow cytometry (reference value: 7.6%); assay type: functional
[16] = biological target: High affinity nerve growth factor receptor (Homo sapiens) (UniProt P04629); test: Inhibition of NTRK1 (unknown origin) at 1000 nM relative to control
Procedure, shortened: (§2)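 Single-concentration screen at 1000 nM against a 273-kinase panel, reported as percent inhibition.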

[17] = biological target: Protein kinase C theta type (Homo sapiens) (UniProt Q04759); test: Inhibition of PRKCQ (unknown origin) at 1000 nM relative to control; procedure, shortened: as §2
[18] = Half life in C57BL/6J mouse at 5 mg/kg, iv by UPLC-MS analysis; assay type: ADME, organism-based; details: in vivo
Procedure, shortened: (§3)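 Male C57BL/6J mice, 2-3 months, 23-26 g. Single 5 mg/kg dose in 5% Kolliphor in saline, given iv (n=3) or by oral gavage (n=5). Tail-vein blood taken at 0.25, 0.5, 1, 4, 8 and 12 h and spun to plasma. Plasma analysed by LC-MS/MS on a triple quadrupole with a C18 column. Parameters from non-compartmental analysis.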

[19] = AUC (0 to infinity) in C57BL/6J mouse at 5 mg/kg, po by UPLC-MS analysis; assay type: ADME, organism-based; set-up: dose 5 mg/kg, time infinity, route oral; details: in vivo; procedure, shortened: as §3
[20] = Half life in C57BL/6J mouse at 5 mg/kg, po by UPLC-MS analysis; assay type: ADME, organism-based; details: in vivo; procedure, shortened: as §3
[21] = tested on: SW-620; test: Antitumor activity against human SW620 cells xenografted in nude mouse assessed as reduction in tumor volume at 10 mg/kg, ip QD for 32 consecutive days; assay type: functional, organism-based
Procedure, shortened: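 Six-week-old nude mice injected subcutaneously with 2×10^6 SW620 cells. Randomised at mean tumor volume 100–200 mm³ (n=6/group). Given 10 or 50 mg/kg ip daily for 32 consecutive days; vehicle 10% DMSO, 10% Kolliphor, 80% saline. Tumor volume measured every other day. Tumors weighed after euthanasia at day 32. t test against vehicle.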

[22] = Toxicity in C57BL/6 mouse assessed as effect on albumin level at 100 mg/kg/day, ip for 21 days; assay type: organism-based; details: in vivo, 504 h
[23] = tested on: Mus musculus; test: Inhibition of Wnt/beta-Catenin signaling in nude mouse xenografted with human SW620 cells assessed as reduction in S100A4 mRNA expression at 50 mg/kg, ip QD for 32 consecutive days by RT-PCR analysis; assay type: organism-based; details: in vivo
Procedure, shortened: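 Six-week-old nude mice implanted subcutaneously in the right flank with 2×10^6 SW620 cells. Randomized at mean tumor volume 100–200 mm³, n = 6/group. Dosed IP once daily for 32 days at 10 or 50 mg/kg, or vehicle (10% DMSO, 10% Kolliphor, 80% saline). Tumors collected at day 32; Axin-2, MMP-7 and S100A4 expression measured by RT-PCR.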

High affinity nerve growth factor receptor (Homo sapiens), sequence (P04629 33-796 limits assumed): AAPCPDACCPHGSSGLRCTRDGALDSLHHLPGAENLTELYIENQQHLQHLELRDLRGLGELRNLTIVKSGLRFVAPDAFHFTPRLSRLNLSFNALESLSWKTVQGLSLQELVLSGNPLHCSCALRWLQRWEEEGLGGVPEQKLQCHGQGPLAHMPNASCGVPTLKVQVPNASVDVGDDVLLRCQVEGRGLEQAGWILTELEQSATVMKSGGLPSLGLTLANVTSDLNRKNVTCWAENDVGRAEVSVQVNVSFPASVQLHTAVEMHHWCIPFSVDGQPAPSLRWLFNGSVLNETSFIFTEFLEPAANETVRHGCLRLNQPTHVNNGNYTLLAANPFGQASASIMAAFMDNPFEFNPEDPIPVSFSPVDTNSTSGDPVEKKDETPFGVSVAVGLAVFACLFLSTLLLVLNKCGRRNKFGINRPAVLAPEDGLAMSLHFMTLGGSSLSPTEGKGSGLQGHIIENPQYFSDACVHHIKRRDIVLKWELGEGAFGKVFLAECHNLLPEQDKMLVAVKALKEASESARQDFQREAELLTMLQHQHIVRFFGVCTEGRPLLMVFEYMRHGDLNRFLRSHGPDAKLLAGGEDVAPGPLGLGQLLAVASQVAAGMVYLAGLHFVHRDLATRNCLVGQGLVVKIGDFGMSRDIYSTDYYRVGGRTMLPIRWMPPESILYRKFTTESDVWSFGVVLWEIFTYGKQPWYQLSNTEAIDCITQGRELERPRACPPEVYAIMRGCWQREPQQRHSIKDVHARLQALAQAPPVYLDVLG
Protein kinase C theta type (Homo sapiens), sequence (Q04759 whole entry, looked up): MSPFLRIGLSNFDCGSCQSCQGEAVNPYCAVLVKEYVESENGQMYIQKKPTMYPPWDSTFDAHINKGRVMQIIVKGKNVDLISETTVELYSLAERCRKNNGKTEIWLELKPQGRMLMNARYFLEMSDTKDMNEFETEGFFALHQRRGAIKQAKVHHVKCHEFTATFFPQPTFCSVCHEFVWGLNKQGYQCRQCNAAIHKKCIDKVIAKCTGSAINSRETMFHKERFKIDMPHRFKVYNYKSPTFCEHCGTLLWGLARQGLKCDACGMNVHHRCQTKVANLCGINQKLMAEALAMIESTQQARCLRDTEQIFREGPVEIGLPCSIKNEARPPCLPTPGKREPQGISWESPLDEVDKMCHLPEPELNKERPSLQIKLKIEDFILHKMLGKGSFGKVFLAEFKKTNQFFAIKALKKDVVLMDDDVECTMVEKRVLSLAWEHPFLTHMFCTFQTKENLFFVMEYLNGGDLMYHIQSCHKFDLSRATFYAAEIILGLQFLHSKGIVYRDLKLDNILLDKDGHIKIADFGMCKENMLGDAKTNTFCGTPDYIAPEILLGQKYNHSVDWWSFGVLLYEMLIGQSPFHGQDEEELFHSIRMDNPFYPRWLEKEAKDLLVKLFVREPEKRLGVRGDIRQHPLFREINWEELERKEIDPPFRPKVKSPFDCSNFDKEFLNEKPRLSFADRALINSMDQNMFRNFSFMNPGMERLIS

Activity [5]: Dose-dependent effect | inhibition [16]: Active | inhibition [17]: Active | half-life [18]: 3.1 h | AUC(0-inf) [19]: 13200 ng·h/mL | half-life [20]: 2.9 h | inhibition (INH) [23]: Active
SMILES: Cc1c(C(=O)Nc2ccc3ccccc3n2)cnn1-c1ccccc1Br
inhibition of growth at 50 µM [1]: > 50% | inhibition [2]: Active | Activity [3]: Active | inhibition [4]: Active | inhibition [6]: Dose-dependent effect | inhibition [7]: Dose-dependent effect | Activity [8]: Dose-dependent effect | Activity [9]: 67.1% | Activity [10]: 23.4% | Activity [11]: 9.43% | Activity [12]: 35.7% | Activity [13]: 19.2% | Activity [14]: 22.1% | Activity [15]: 20% | Activity [21]: Active | Activity [22]: Non-Toxic

Reference: ChEMBL document CHEMBL4414663, “Pyrazole-4-Carboxamide (YW2065): A Therapeutic Candidate for Colorectal Cancer via Dual Activities of Wnt/β-Catenin Signaling Inhibition and AMP-Activated Protein Kinase (AMPK) Activation” (J Med Chem, 2019)
